# Laboratory results as given in ChEMBL document CHEMBL4627283, “Discovery and optimization of 4-oxo-2-thioxo-thiazolidinones as NOD-like receptor (NLR) family, pyrin domain-containing protein 3 (NLRP3) inhibitors” (Bioorg Med Chem Lett, 2020).
# pIC50: −log10 of the molar value. Active and inactive are the calls of the source. The calls are words filed in the database; no cut-off is given here.
# Legend:
# Homo sapiens = species on record: Homo sapiens; experiment: Selectivity index, ratio of inhibition of NLRP3 inflammasome (unknown origin) activation in bone marrow derived macrophage cells at 10 uM to inhibition of CFTR in human HT-29 cells at 20 uM; format: cell-based
# Method in brief: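 Selectivity index: % NLRP3 inhibition in BMDMs at 10 μM divided by % CFTR inhibition in HT29 cells at 20 μM.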
# [1] = Clearance in mouse liver microsomes in presence of NADPH; format: ADME, Microsome
# Method in brief: (§1)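 Stability in human and mouse liver microsomes incubated with an NADPH regenerating system; half-life (min) and hepatic clearance (mL/min/kg) determined.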
# [2] = molecular target: Cystic fibrosis transmembrane conductance regulator (Homo sapiens) (UniProt P13569); experiment: Inhibition of CFTR in human HT-29 cells assessed as effect on intracellular chloride efflux at 20 uM relative to control; format: cell-based
# [3] = Half life in mouse liver microsomes in presence of NADPH; format: ADME, Microsome; method in brief: as §1
# [4] = molecular target: T1, NACHT, LRR and PYD domains-containing protein 3 (Homo sapiens, UniProt Q96P20); experiment: Inhibition of NLRP3 inflammasome (unknown origin) activation in LPS-primed bone marrow derived macrophage cells assessed as effect on IL-1beta production in presence of nigericin by ELISA
# Method in brief: (§2)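 BMDMs pretreated with varied doses of compound, then LPS-primed and stimulated with nigericin; IL-1β in supernatant by ELISA, normalized to DMSO-treated control; IC50 given as mean ± SD.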
# [5] = molecular target: T1, NACHT, LRR and PYD domains-containing protein 3; experiment: Inhibition of NLRP3 inflammasome (unknown origin) activation in LPS-primed bone marrow derived macrophage cells at 10 uM in presence of mono sodium urate relative to control
# [6] = Clearance in human liver microsomes in presence of NADPH; format: ADME, Microsome; method in brief: as §1
# [7] = Half life in human liver microsomes in presence of NADPH; format: ADME, Microsome; method in brief: as §1
# [8] = molecular target: T1, NACHT, LRR and PYD domains-containing protein 3; experiment: Inhibition of NLRP3 inflammasome (unknown origin) assessed as suppression of mono sodium urate-induced IL-1beta level by immunoblot analysis
# Method in brief: (§3)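 LPS-primed BMDMs treated with graded doses of test compound, then stimulated with MSU; IL-1β and cleaved caspase-1 (p20) in culture supernatants detected by immunoblot.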
# [9] = molecular target: T1, NACHT, LRR and PYD domains-containing protein 3; experiment: Inhibition of NLRP3 inflammasome (unknown origin) assessed as suppression of mono sodium urate-induced caspase 1 activation by immunoblot analysis; method in brief: as §3
# [10] = molecular target: NLR family CARD domain-containing protein 4 (Homo sapiens) (UniProt Q9NPP4); experiment: Inhibition of NLRC4 inflammasome (unknown origin) activation in bone marrow derived macrophages assessed as inhibition of Salmonella-induced IL-1beta secretion at 5 uM by ELISA
# Method in brief: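 LPS-primed BMDMs treated with compound (5 μM), then infected with Salmonella typhimurium for different times; supernatant IL-1β by ELISA.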
# [11] = molecular target: T1, NACHT, LRR and PYD domains-containing protein 3; experiment: Inhibition of NLRP3 inflammasome (unknown origin) activation in bone marrow derived macrophage cells assessed as effect on mono sodium urate-induced TNF-alpha secretion at 5 uM by ELISA
# Method in brief: (§4)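 LPS-primed BMDMs given compound (5 μM), then nigericin (10 µM), ATP (2.5 mM) or MSU (150 µg/mL); TNF-α in supernatant measured by ELISA.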
# [12] = molecular target: T1, NACHT, LRR and PYD domains-containing protein 3; experiment: Inhibition of NLRP3 inflammasome (unknown origin) activation in bone marrow derived macrophage cells assessed as effect on ATP-induced TNF-alpha secretion at 5 uM by ELISA; method in brief: as §4
# [13] = molecular target: T1, NACHT, LRR and PYD domains-containing protein 3; experiment: Inhibition of NLRP3 inflammasome (unknown origin) activation in LPS-primed bone marrow derived macrophages assessed as inhibition of IL-1beta secretion at 5 uM in presence of nigericin by ELISA; settings: TDE = time-dependent effect
# Method in brief: (§5)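 LPS-primed BMDMs treated with compound (5 μM) and stimulated with nigericin (10 µM), ATP (2.5 mM) or MSU (150 µg/mL), over a time course or at increasing agonist doses; secreted IL-1β by ELISA.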
# [14] = molecular target: T1, NACHT, LRR and PYD domains-containing protein 3; experiment: Inhibition of NLRP3 inflammasome (unknown origin) activation in LPS-primed bone marrow derived macrophages assessed as inhibition of IL-1beta secretion in presence of nigericin by ELISA; method in brief: as §2
# Mus musculus [15] = species on record: Mus musculus; experiment: Reversal of NLRP3 mediated metabolic disorder in mouse model of diabetes; format: functional, organism-based
# [16] = molecular target: T1, NACHT, LRR and PYD domains-containing protein 3; experiment: Inhibition of NLRP3 inflammasome (unknown origin) activation in bone marrow derived macrophage cells assessed as effect on nigericin-induced TNF-alpha secretion at 5 uM by ELISA; method in brief: as §4
# [17] = molecular target: T1, NACHT, LRR and PYD domains-containing protein 3; experiment: Inhibition of NLRP3 inflammasome (unknown origin) activation in LPS-primed bone marrow derived macrophages assessed as inhibition of IL-1beta secretion at 5 uM in presence of mono sodium urate by ELISA; settings: TDE = time-dependent effect; method in brief: as §5
# [18] = molecular target: T1, NACHT, LRR and PYD domains-containing protein 3; experiment: Inhibition of NLRP3 inflammasome (unknown origin) activation in LPS-primed bone marrow derived macrophages assessed as inhibition of IL-1beta secretion at 5 uM in presence of ATP by ELISA; settings: TDE = time-dependent effect; method in brief: as §5
# [19] = Oral bioavailability in Sprague-Dawley rat administered as single dose; format: ADME, organism-based; settings: in vivo
# Method in brief: (§6)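 Sprague-Dawley rats given a single intravenous or oral dose; pharmacokinetic parameters (half-life, AUC, bioavailability) derived from the plasma profile.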
# [20] = AUC in po or iv qd dosed Sprague-Dawley rat; format: ADME, organism-based; settings: in vivo; method in brief: as §6
# [21] = molecular target: T2, Interferon-inducible protein AIM2 (Homo sapiens) (UniProt O14862); experiment: Inhibition of AIM2 inflammasome (unknown origin) activation in bone marrow derived macrophages assessed as inhibition of poly(dA:dT)-induced IL-1beta secretion at 5 uM by ELISA
# T2 sequence (whole entry): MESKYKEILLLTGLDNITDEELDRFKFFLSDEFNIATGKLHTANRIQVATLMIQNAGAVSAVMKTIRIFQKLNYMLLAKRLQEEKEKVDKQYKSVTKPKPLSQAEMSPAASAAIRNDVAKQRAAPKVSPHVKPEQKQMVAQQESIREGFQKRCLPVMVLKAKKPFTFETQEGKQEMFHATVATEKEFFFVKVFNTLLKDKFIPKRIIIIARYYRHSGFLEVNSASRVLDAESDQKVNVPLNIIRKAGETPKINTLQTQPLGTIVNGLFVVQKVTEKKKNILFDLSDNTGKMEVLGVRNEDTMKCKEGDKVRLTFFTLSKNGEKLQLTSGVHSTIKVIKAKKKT
# Method in brief: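 LPS-primed BMDMs treated with compound (5 μM), then transfected with poly(dA:dT) (0.5 µg/ml) using Lipofectamine for various times; supernatant IL-1β by ELISA.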
# [22] = molecular target: T1, NACHT, LRR and PYD domains-containing protein 3; experiment: Inhibition of NLRP3 inflammasome (unknown origin) activation in LPS-primed bone marrow derived macrophages assessed as inhibition of IL-1beta secretion in presence of ATP by ELISA; method in brief: as §5
# [23] = molecular target: T1, NACHT, LRR and PYD domains-containing protein 3; experiment: Inhibition of NLRP3 inflammasome (unknown origin) activation in LPS-primed bone marrow derived macrophages assessed as inhibition of IL-1beta secretion in presence of mono sodium urate by ELSIA; method in brief: as §5
# Mus musculus [24] = experiment: In vivo inhibition of NLRP3 inflammasome activation in mouse model of cryopyrin-associated auto-inflammatory syndrome; format: functional, organism-based
# Sequence of Cystic fibrosis transmembrane conductance regulator (Homo sapiens) (P13569 whole entry, looked up): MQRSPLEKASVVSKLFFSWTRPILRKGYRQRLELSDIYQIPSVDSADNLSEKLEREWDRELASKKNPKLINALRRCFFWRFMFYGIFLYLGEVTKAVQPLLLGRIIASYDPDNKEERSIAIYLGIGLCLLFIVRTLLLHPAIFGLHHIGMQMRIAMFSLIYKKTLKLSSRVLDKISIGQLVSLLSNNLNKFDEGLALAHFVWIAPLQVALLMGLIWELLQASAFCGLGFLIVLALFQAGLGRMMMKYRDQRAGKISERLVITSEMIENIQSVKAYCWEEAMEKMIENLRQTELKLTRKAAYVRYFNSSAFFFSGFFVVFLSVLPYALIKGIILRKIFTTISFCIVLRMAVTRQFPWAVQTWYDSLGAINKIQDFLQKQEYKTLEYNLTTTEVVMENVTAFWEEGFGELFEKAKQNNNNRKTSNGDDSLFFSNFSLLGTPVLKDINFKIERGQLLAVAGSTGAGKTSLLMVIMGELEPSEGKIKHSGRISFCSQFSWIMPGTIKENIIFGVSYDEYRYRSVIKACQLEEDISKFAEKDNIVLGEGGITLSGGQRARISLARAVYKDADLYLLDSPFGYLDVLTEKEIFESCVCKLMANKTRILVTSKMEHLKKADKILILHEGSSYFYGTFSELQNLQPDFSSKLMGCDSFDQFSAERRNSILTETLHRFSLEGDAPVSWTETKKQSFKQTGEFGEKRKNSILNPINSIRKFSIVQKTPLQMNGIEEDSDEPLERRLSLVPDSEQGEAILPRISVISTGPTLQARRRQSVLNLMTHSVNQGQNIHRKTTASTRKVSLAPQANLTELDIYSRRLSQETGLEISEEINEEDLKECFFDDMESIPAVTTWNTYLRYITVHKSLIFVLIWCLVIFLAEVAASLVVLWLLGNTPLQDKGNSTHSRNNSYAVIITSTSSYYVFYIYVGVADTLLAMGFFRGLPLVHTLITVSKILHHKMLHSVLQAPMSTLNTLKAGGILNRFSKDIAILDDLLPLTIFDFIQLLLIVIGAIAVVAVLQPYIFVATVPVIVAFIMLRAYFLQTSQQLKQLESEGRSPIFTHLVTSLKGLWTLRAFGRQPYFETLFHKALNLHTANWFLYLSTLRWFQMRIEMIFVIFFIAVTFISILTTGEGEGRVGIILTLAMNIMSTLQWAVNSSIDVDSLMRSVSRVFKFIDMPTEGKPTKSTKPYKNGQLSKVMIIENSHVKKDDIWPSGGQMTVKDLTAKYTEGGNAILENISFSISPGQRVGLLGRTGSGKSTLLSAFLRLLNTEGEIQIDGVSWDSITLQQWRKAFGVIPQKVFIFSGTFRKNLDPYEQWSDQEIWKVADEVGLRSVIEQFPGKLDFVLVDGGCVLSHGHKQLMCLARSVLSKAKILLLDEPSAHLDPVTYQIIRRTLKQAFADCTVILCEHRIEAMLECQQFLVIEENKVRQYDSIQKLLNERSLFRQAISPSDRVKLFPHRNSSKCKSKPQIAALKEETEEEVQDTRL
# T1 sequence (Q96P20 whole entry, the tested form may be a part): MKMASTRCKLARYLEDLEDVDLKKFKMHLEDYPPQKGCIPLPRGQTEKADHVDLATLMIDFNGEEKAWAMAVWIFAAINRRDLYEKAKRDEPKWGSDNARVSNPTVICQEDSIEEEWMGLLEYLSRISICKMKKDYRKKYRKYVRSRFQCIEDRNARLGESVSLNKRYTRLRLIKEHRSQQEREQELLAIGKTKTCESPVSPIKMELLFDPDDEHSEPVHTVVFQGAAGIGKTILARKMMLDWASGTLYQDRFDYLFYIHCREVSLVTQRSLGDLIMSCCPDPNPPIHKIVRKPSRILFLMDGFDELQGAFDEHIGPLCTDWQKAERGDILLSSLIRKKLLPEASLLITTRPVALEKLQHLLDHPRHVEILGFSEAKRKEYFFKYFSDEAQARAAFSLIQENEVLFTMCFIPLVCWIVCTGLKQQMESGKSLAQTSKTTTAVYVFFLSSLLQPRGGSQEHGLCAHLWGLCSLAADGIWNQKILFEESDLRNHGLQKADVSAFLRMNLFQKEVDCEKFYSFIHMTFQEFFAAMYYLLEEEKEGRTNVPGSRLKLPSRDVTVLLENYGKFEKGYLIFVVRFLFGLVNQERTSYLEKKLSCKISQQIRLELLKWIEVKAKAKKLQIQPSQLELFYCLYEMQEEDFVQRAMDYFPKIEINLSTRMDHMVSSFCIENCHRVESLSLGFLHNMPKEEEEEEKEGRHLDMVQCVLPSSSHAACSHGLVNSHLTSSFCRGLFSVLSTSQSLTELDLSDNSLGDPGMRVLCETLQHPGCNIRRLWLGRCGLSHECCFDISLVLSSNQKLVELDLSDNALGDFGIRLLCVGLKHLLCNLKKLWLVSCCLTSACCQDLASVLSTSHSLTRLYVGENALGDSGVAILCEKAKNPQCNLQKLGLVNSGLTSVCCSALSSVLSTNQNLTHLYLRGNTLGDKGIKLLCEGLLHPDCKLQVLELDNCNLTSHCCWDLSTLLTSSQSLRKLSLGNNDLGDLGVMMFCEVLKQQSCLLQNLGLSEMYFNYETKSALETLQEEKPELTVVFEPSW
# Sequence of NLR family CARD domain-containing protein 4 (Homo sapiens) (Q9NPP4 whole entry, the tested form may be a part): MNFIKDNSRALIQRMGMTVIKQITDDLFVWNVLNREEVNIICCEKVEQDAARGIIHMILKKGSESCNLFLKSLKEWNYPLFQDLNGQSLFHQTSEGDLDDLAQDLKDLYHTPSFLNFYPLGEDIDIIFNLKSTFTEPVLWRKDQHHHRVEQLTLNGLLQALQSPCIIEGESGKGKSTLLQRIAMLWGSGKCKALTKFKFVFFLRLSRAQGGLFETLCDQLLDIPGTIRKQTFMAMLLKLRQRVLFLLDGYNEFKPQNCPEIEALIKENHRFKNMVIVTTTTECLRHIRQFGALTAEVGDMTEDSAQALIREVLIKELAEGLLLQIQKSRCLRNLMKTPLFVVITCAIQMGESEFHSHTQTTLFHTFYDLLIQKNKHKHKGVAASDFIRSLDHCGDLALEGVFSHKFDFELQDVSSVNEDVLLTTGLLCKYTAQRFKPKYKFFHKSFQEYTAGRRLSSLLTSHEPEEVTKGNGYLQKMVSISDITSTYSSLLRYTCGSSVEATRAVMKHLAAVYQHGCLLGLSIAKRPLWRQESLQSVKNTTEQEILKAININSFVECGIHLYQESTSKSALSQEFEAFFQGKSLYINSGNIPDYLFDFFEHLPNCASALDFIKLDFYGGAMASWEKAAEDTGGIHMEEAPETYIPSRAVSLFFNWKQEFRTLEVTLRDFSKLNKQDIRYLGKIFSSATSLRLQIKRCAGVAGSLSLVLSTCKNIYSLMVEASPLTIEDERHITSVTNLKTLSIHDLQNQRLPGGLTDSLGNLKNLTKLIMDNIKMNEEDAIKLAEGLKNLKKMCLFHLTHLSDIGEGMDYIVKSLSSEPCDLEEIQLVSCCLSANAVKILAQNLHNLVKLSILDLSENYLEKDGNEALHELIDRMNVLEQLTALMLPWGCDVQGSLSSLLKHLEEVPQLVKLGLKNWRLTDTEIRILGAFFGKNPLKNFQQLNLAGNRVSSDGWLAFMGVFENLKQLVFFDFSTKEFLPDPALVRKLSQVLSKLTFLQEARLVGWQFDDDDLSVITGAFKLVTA
Compound,Selectivity Index (Homo sapiens),CLhep predicted [1],inhibition [2],half-life [3],pIC50 [4],inhibition [5],CLhep predicted [6],half-life [7],also measured
CN1CCN(C(=O)c2ccc(/C=C3\SC(=S)N(c4cccc(OC(F)(F)F)c4)C3=O)cc2)CC1,1.1,83 mL/min/kg,69%,3.7 min,5.59,76%,12.8 mL/min/kg,27.1 min,–
O=C(O)c1ccc(/C=C2\SC(=O)N(Cc3cccc(C(F)(F)F)c3)C2=O)cc1,–,–,23%,–,5.22,67%,–,–,–
C[C@]12CC[C@H]3[C@@H](CCC4=CC(=O)CC[C@@]43C)[C@@H]1CC[C@@H]2O [TESTOSTERONE],–,–,–,–,–,–,2.8 mL/min/kg,277 min,–
O=C1S/C(=C\c2ccc(-c3nnn[nH]3)cc2)C(=O)N1Cc1cccc(C(F)(F)F)c1,–,–,> 10%,–,5.25,63%,–,–,–
O=C(O)c1ccc(/C=C2\SC(=S)N(c3cccc(C(F)(F)F)c3)C2=O)cc1,0.83,69.8 mL/min/kg,86%,12.6 min,5.19,71%,2.8 mL/min/kg,277 min,inhibition [8]: Dose-dependent effect; inhibition [9]: Dose-dependent effect
O=C1/C(=C/c2ccc(-c3nnn[nH]3)cc2)SC(=S)N1Cc1cccc(C(F)(F)F)c1,–,–,–,–,5.25,67%,–,–,–
O=C(O)c1ccc(/C=C2\SC(=S)N(CCc3cccc(C(F)(F)F)c3)C2=O)cc1,–,–,> 10%,–,5.23,74%,–,–,–
O=C(Nc1ccccc1)c1ccc(/C=C2\SC(=S)N(c3cccc(C(F)(F)F)c3)C2=O)cc1,1.19,–,27%,–,< 5.00,32%,–,–,–
O=C(O)c1ccc(/C=C2\SC(=S)N(Cc3cccnc3)C2=O)cc1,–,–,> 10%,–,5.20,63%,–,–,–
O=C1/C(=C/c2ccc(-c3nnn[nH]3)cc2)SC(=S)N1CCc1cccc(C(F)(F)F)c1,–,–,–,–,5.19,67%,–,–,–
O=C1/C(=C/c2ccc(-c3nnn[nH]3)cc2)SC(=S)N1CCCc1cccc(C(F)(F)F)c1,–,–,> 10%,–,5.31,72%,–,–,–
CN1CCN(C(=O)c2ccc(/C=C3\SC(=S)N(Cc4cccc(C(F)(F)F)c4)C3=O)cc2)CC1,–,–,10%,–,< 5.00,35%,–,–,–
O=C(c1ccc(/C=C2\SC(=S)N(c3cccc(C(F)(F)F)c3)C2=O)cc1)N1CCOCC1,1.09,< 20.7 mL/min/kg,74%,> 145 min,5.56,81%,< 4.7 mL/min/kg,> 145 min,–
CN1CCN(C(=O)c2ccc(/C=C3\SC(=S)N(c4cccc(C(F)(F)F)c4)C3=O)cc2)CC1,1.05,86.6 mL/min/kg,77%,1.7 min,5.57,81%,15.3 mL/min/kg,15.6 min,–
O=C(O)c1ccc(/C=C2\SC(=S)N(Cc3cccc(OC(F)(F)F)c3)C2=O)cc1,–,–,12%,–,< 5.00,29%,–,–,–
CN1CCN(C(=O)c2ccc(/C=C3\SC(=S)N(c4cccc([N+](=O)[O-])c4)C3=O)cc2)CC1,1.23,86.5 mL/min/kg,66%,1.8 min,5.53,81%,15.8 mL/min/kg,13.8 min,–
O=C(O)c1ccc(/C=C2\SC(=S)N(Cc3cccc(C(F)(F)F)c3)C2=O)cc1,–,< 20.7 mL/min/kg,–,> 145 min,5.62,83%,< 4.7 mL/min/kg,> 145 min,inhibition [10]: inactive; inhibition [11]: inactive; inhibition [12]: inactive; inhibition [13]: Tde; inhibition [14]: Dose-dependent effect; Activity (Mus musculus [15]): Active; inhibition [16]: inactive; inhibition [17]: Tde; inhibition [18]: Tde; bioavailability [19]: 27%; AUC [20]: 1930 ng·h/mL; inhibition [21]: inactive; inhibition [22]: Dose-dependent effect; inhibition [23]: Dose-dependent effect; inhibition (Mus musculus [24]): Active
O=C(O)c1ccc(/C=C2\SC(=S)N(CCCc3cccc(C(F)(F)F)c3)C2=O)cc1,–,–,–,–,5.36,68%,–,–,–
O=C(c1ccc(/C=C2\SC(=S)N(c3cccc(OC(F)(F)F)c3)C2=O)cc1)N1CCOCC1,1.1,58.1 mL/min/kg,68%,23.9 min,5.50,75%,3.9 mL/min/kg,187 min,–
O=C(O)c1ccc(/C=C2\SC(=S)N(Cc3ccc(-c4ccccc4)cc3)C2=O)cc1,–,–,11%,–,5.12,73%,–,–,–
CC(C)NCC(O)COc1cccc2ccccc12 (configuration not stated) [PROPRANOLOL],–,86.6 mL/min/kg,–,1.7 min,–,–,15.3 mL/min/kg,15.6 min,–
O=C(c1ccc(/C=C2\SC(=S)N(c3cccc(C(F)(F)F)c3)C2=O)cc1)N1CCC(O)CC1,1.11,82.4 mL/min/kg,72%,4 min,5.61,80%,10.3 mL/min/kg,44.1 min,–
O=C(O)c1ccc(/C=C2\SC(=S)N(Cc3cccc(F)c3)C2=O)cc1,–,–,> 10%,–,5.45,63%,–,–,–
